# Source: PubChem (several laboratories)
# Shown are actives, neighbours in structure and some others; about 3% of the full set was active somewhere.
# HNF4A DNA FP: change in binding of human HNF4A to DNA, primary screen, biochemical, fluorescence polarization, FITC-DNA | 1 h | activity change, % at 10 µM | 360,000 tested, 0.3% active | AID 1224865, 2016; in the data active = activity change above about 30%, passing the limit was not always enough
# Target sequence (P41235 whole entry, looked up): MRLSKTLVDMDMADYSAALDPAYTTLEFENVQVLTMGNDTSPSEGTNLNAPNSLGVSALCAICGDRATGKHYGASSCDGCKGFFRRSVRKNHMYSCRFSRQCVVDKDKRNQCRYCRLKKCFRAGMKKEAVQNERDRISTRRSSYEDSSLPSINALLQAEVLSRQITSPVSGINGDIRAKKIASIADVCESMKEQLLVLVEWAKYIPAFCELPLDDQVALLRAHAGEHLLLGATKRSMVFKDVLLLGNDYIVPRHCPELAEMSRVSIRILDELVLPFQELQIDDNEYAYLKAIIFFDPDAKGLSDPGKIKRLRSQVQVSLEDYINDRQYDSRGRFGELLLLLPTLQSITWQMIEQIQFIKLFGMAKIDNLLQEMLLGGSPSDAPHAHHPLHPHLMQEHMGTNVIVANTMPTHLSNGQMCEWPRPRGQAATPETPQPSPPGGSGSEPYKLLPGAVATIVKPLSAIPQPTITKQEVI
# Myeloid diff MLP: induction of myeloid progenitor differentiation, primary screen, cell-based, flow cytometry, MLPCN library; ER-HoxA9 myeloid progenitors, lysozyme-GFP differentiation; calls only at 10 µM; 360,000 tested, 1% active; AID 624256, 2012;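 active = normalized GFP-positive differentiation at or above the plate's own cutoff, the solvent-only control mean plus 3 SD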;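 note: cells exposed to compound for four days before flow analysis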
# DSG3 Ab inh: inhibitors of pemphigus antibody binding to DSG3, primary screen, biochemical, bead-based, flow cytometry, scFv-GFP; binding (percent of control), % at 10 µM; 310,000 tested, 0.48% active; DSG3-coupled beads, scFv-anti-DSG3-GFP binding; hits give low values; Desmoglein-3 (Homo sapiens), P32926;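 active = binding more than 3 SD below its plate's average and above zero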;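 note: hits lower antibody fragment binding to DSG3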
# H9c2 protect: cardioprotection against H2O2-induced cell death, primary screen, uHTS, H9c2 cells, ATPLite luminescence; H9c2 cardiomyocytes, H2O2 injury protection, 2 h; protection from H2O2 cell death, % at 20 µM; 360,000 tested, 0.63% active; AID 588492, 2011;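 active = compounds giving at least 50% protection of heart cells from peroxide-induced death in the single-dose screen, raw or plate-pattern-corrected value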;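 note: 0% = DMSO wells with peroxide and 100% = DMSO wells without peroxide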
# Granule exo inh: LAMP-1 surface exposure blockers, TALL-104 cells – cell-based, flow cytometry, MLPCN library, primary screen; AID 651702, 2012; 360,000 tested, 0.66% active; TALL-104 LAMP-1 surface exposure; cells stimulated with thapsigargin and PMA; inhibition, % at 10 µM;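 active = inhibition above about 55%, limit read from the data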
# SENP1 FRET inh: human SENP1 catalytic domain inhibitors, primary screen, biochemical, FRET, uHTS; inhibition, % at 10 µM; recombinant SENP1 catalytic domain, CyPet-SUMO1-YPet FRET cleavage; AID 624204, 2012; 360,000 tested, 0.21% active;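 active = inhibition at least 30% at 10 µM, raw YFP signal under a set limit, fluorescence ratio 0.5 to 1.5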;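 note: 0% = enzyme with DMSO and 100% = no enzyme wells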
#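 Test system: hSENP1 catalytic domain, recombinant; Amount: 20 pM final SENP1 enzyme; Medium: Tris pH 8 buffer plus EDTA, NaCl, BME, BSA, NP40, catalase; Schedule: 50 min enzyme reaction, room temperature, light-protected; Technique: FRET fluorescence in CFP and YFP emission channels; Controls: no-enzyme wells low, DMSO-plus-enzyme wells high control.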
# Myeloid diff CP1: inducers of myeloid progenitor differentiation, confirmation, cell-based, GFP/Mac1 flow cytometry, cherry pick 01 | shares compounds with Myeloid diff MLP | ER-HoxA9 myeloid progenitors, GFP/Mac1 double-positive flow | calls only | 2,300 tested, 2% active;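 active = share of green or green-and-red cells above 9 and 9% in run 1 or 4 and 3% in run 2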
# GFP autofluor: compound fluorescence in myeloid differentiation counter-screen; ER-HoxA9 myeloid progenitors, no estrogen, GFP autofluorescence flow cytometry; vehicle wells 0%, positive control 100%; 2,300 tested, 7.4% active; fluorescence response, % (test concentration not listed); shares compounds with Myeloid diff MLP;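 active = over 5% cells positive for green fluorescent reporter, or over 2% positive for both it and APC stain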;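 note: range taken on the double positive population between DMSO and positive control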
# Starred values were filed as active, the others as inactive; i = inactive; ? = inconclusive; · = no result given; + = active, no number.
SMILES,HNF4A DNA FP,Myeloid diff MLP,DSG3 Ab inh,H9c2 protect,Granule exo inh,SENP1 FRET inh,Myeloid diff CP1,GFP autofluor
CCOc1ccc(CN(C)CC(=O)Nc2cccc3ccccc23)cc1OC,-2,i,·,-8,1,0,i,0
CCCn1c(N)c(C(=O)CN2CCN(S(=O)(=O)c3cccc(Cl)c3)CC2)c(=O)[nH]c1=O,1,i,·,4,15,1,·,·
CCN1CCN(c2nc(Nc3ccc(NC(C)=O)cc3)nc(Nc3ccc(NC(C)=O)cc3)n2)CC1,-1,i,104,3,-1,0,·,·
O=C(O)CN1C(=O)/C(=C/c2ccc(SCc3ccccc3)o2)SC1=S,135,i,99,1,1,-15,i,0
COc1ccc(S(=O)(=O)NC2CC(C)(C)NC(C)(C)C2)cc1,4,i,111,-7,18,0,·,·
Cc1ccc(C(=O)ON=C2CCN(S(=O)(=O)c3ccccc3)CC2)cc1,-1,i,·,-3,2,2,i,0
O=C(Nc1cccc(NC(=O)c2ccc(-c3ccc(Br)cc3)o2)c1)c1ccccc1,0,i,96,12,0,1,·,·
CCN(CC)C(=O)[C@H]1C[C@H](CC(=O)NCc2ccc(OC)c(OC)c2)C(=O)N2CCc3c([nH]c4ccc(Cl)cc34)[C@]12C,2,i,106,-12,-3,-1,·,·
CC(C)N1CCc2c(sc(NC(=O)c3nc4ccccc4s3)c2C(N)=O)C1,18,+,109,11,13,-36,i,1
COc1ccc(/C=C2\C(=O)NCC(=O)N2Cc2ccccc2)cc1,0,+,103,9,-3,0,i,0
CC1CCCN(C(=O)CNC(=O)c2ccco2)C1 (centres undefined),2,i,95,6,-3,1,·,·
COc1ccc(/C=N/NC(=O)C(=O)/C=C2\NC3(CCCC3)Cc3ccccc32)cc1,0,i,·,0,-3,-7,·,·
O=C1OCCN1C(=O)[C@H]1[C@H](c2ccc(Cl)cc2)C(c2ccccc2)=NN1c1ccc(Br)cc1,1,i,98,18,-2,-107,·,·
COc1cccc(-n2c(SCC(=O)NCC3CCCO3)nc3c(c2=O)SCC3)c1 (centres undefined),4,i,107,-1,-16,-1,·,·
CN(C)c1ccc(/C=C2/SC(=O)N(CCN=C3NS(=O)(=O)c4ccccc43)C2=O)cc1,11,i,99,-12,2,-26,·,·
CCN(CC)C(=O)Cn1cc(S(=O)(=O)CC(=O)N2CCOCC2)c2ccccc21,1,i,·,0,15,3,·,·
CCN1C(=O)[C@@H]2[C@@H](c3ccc(-c4cccc(Cl)c4)c(OC)c3)N3CCCC[C@@]3(C(=O)OC)[C@@H]2C1=O,3,+,100,-1,8,-1,i,0
Cc1ccc(S(=O)(=O)Nc2ccc(-c3nnc(SCC#N)n3C)cc2)cc1,-1,+,99,-6,2,-1,i,0
Cc1cccc(N2CCN(C(=O)c3ccc4c(c3)OCCO4)CC2)c1C,-2,+,100,-2,5,-1,+,0
CCCC1NC(=O)c2cccnc2-n2c1nc1cc(C)cc(C)c1c2=O (centres undefined),-2,i,·,1,-4,-1,·,·
COc1cc(C2C3=C(COC3=O)Oc3cc4c(cc32)OCO4)cc(OC)c1O (centres undefined),-6,?,99,3,-11,3,·,·
CC(=O)C1C(c2ccc(F)c(F)c2)NC(=O)NC1(O)C(F)(F)F (centres undefined),-3,i,·,-7,-1,1,i,0
CCCCCNc1ncnc2c(C)[nH]nc12,4,i,·,-12,-15,-2,·,·
Cc1cccc(Nc2cc(=O)n(C)c(=O)[nH]2)c1,-1,i,95,-3,24,0,·,·
